Reference: ChEMBL document CHEMBL3112443, “Development of new LXR modulators that regulate LXR target genes and reduce lipogenesis in human cell models” (Eur J Med Chem, 2014)
Activity calls are given as the source filed them. The calls are words filed in the database; no cut-off is given here.

Key:
[1] = target: T1, Liver X receptor (Homo sapiens) (UniProt Q13133+P55055); experiment: Modulation of LXR in human myotubes assessed as increase of T0901317-induced lipogenesis using [1-14C]acetate at 1 uM after 4 days by scintillation counting; assay type: protein assay
Procedure, shortened: (§1)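 Primary myotubes from satellite cells of 6 healthy donors, used after 7 days of differentiation. Treated 4 days with compounds ± T0901317 in 0.1% DMSO, then labelled 24 h with [1-14C]acetate (100 mM as printed). Lysed in NaOH; total lipids isolated by hydrophobic filtration and scintillation-counted. Normalized to protein; fold vs control, mean ± SEM, n = 3–6; dose–response n = 6.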

[2] = target: T1, Liver X receptor (Homo sapiens); experiment: Modulation of LXR in human myotubes assessed as decrease of T0901317-induced SCD1 mRNA expression at 10 uM after 4 days by qPCR analysis
Procedure, shortened: (§2)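 Cells given 1 mM T0901317 (so in the source) together with […] test compound; DMSO 0.1% vehicle. Myotubes treated 4 days, HepG2 24 h. Total RNA reverse-transcribed with hexamer primers, then SYBR Green qPCR. Expression normalized to 36B4 and given as fold change vs DMSO control, mean ± SEM, n = 3–11 separate experiments, at least 3 parallels each.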

[3] = target: T1, Liver X receptor (Homo sapiens); experiment: Modulation of LXR in human myotubes assessed as increase of D-[14C(U)]deoxy-D-glucose uptake at 1 to 50 uM after 4 days by scintillation counting; assay type: protein assay
Procedure, shortened: (§3)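 Primary myotubes, 7 days differentiated, treated 4 days with compounds in 0.1% DMSO. Then given D-[14C(U)]deoxy-D-glucose (100 mM as printed) for 4 h. Washed twice with ice-cold PBS, lysed in 0.1 M NaOH and counted by liquid scintillation. Uptake normalized to protein; mean ± SEM of separate experiments, at least 3 parallels each.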

[4] = target: T1, Liver X receptor (Homo sapiens); experiment: Modulation of LXR in human myotubes assessed as decrease of T0901317-induced FAS mRNA expression at 10 uM after 4 days by qPCR analysis; procedure, shortened: as §2
[5] = target: T1, Liver X receptor (Homo sapiens); experiment: Modulation of LXR in human HepG2 cells assessed as decrease of T0901317-induced ABCA1 mRNA expression at 10 uM after 4 days by qPCR analysis; assay type: cell-based
[6] = target: T1, Liver X receptor (Homo sapiens); experiment: Modulation of LXR in human HepG2 cells assessed as decrease of T0901317-induced SCD1 mRNA expression at 10 uM after 4 days by qPCR analysis; assay type: cell-based
[7] = target: T1, Liver X receptor (Homo sapiens); experiment: Modulation of LXR in human myotubes assessed as decrease of T0901317-induced ABCA1 mRNA expression at 10 uM after 4 days by qPCR analysis; procedure, shortened: as §2
[8] = target: T1, Liver X receptor (Homo sapiens); experiment: Modulation of LXR in human HepG2 cells assessed as decrease of T0901317-induced FAS mRNA expression at 10 uM after 4 days by qPCR analysis; assay type: cell-based
[9] = target: T1, Liver X receptor (Homo sapiens); experiment: Modulation of LXR in human myotubes assessed as increase of ABCA1 mRNA expression at 10 uM after 4 days by qPCR analysis
[10] = target: T1, Liver X receptor (Homo sapiens); experiment: Modulation of LXR in human HepG2 cells assessed as reduction of T0901317-induced lipogenesis using [1-14C]acetate at 1 uM after 24 h by scintillation counting
[11] = target: T1, Liver X receptor (Homo sapiens); experiment: Modulation of LXR in human myotubes assessed as reduction of T0901317-induced lipogenesis using [1-14C]acetate at 10 uM after 4 days by scintillation counting
[12] = target: T1, Liver X receptor (Homo sapiens); experiment: Modulation of LXR in human myotubes assessed as increase of ABCA1 mRNA expression at 10 uM after 4 days by qPCR analysis
Procedure, shortened: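 Primary human myotubes (satellite cells from abdominal muscle of 6 healthy donors, differentiated 7 days at 5.5 mM glucose, 25 pM insulin) treated with compound or 0.1% DMSO for 4 days. Total RNA reverse-transcribed with hexamer primers; SYBR Green qPCR. ABCA1 normalised to 36B4 and reported as fold change versus DMSO, mean ± SEM, n = 3–11.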

[13] = target: T1, Liver X receptor (Homo sapiens); experiment: Modulation of LXR in human myotubes assessed as increase of D-[14C(U)]deoxy-D-glucose uptake after 4 days by scintillation counting; assay type: protein assay; procedure, shortened: as §3
[14] = target: T1, Liver X receptor (Homo sapiens); experiment: Modulation of LXR in human HepG2 cells assessed as reduction of T0901317-induced lipogenesis using [1-14C]acetate at 1 uM after 4 days by scintillation counting; assay type: cell-based
[15] = target: T1, Liver X receptor (Homo sapiens); experiment: Modulation of LXR in human myotubes assessed as increase of D-[14C(U)]deoxy-D-glucose uptake at 50 uM after 4 days by scintillation counting; assay type: protein assay; procedure, shortened: as §3
[16] = target: T1, Liver X receptor (Homo sapiens); experiment: Modulation of LXR in human myotubes assessed as reduction of lipogenesis using [1-14C]acetate after 4 days by scintillation counting; assay type: protein assay; procedure, shortened: as §1
[17] = target: T1, Liver X receptor (Homo sapiens); experiment: Modulation of LXR in human myotubes assessed as increase of D-[14C(U)]deoxy-D-glucose uptake at 1 uM after 4 days by scintillation counting; assay type: protein assay; procedure, shortened: as §3
[18] = target: T1, Liver X receptor (Homo sapiens); experiment: Modulation of LXR in human HepG2 cells assessed as reduction of lipogenesis using [1-14C]acetate at 1 uM after 24 h by scintillation counting

Activity [1]	Activity [2]	Activity [3]	Activity [4]	Activity [5]	Activity [6]	Activity [7]	Activity [8]	Activity [13]	Activity [14]	Activity [15]	Activity [16]	Activity [17]	Activity [18]	SMILES	Activity [9]	Activity [10]	Activity [11]	Activity [12]
Active	inactive	inactive	inactive	inactive	inactive	inactive	inactive							CCCCCCN(CCCCCC)S(=O)(=O)c1ccc(COC[C@H](C)[C@@H](O)CCC(C)C)cc1				
Active	Active		Active		Active		Active	Dose-dependent effect	Active	Active				COc1ccc2cc(COC[C@H](C)[C@@H](O)CCC(C)C)ccc2c1				
Active	Active				Active			Dose-dependent effect			Dose-dependent effect	Active	Active	CC(C)CC[C@H](O)[C@@H](C)COCc1ccc(S(=O)(=O)N(COCC[Si](C)(C)C)COCC[Si](C)(C)C)cc1				
Active	inactive		inactive	Active	inactive	Active	inactive	Dose-dependent effect				Active		CC(C)CC[C@H](O)[C@@H](C)COCc1ccc(S(=O)(=O)N(C)C2CCCCC2)cc1				

SMILES	Activity [1]	Activity [2]	Activity [3]	Activity [4]	Activity [5]	Activity [6]	Activity [7]	Activity [8]	Activity [13]	Activity [14]	Activity [15]	Activity [16]	Activity [17]	Activity [18]	Activity [9]	Activity [10]	Activity [11]	Activity [12]
CC(C)CC[C@H](O)[C@@H](C)[C@H]1CC[C@H]2[C@@H]3CC=C4C[C@@H](O)CC[C@]4(C)[C@H]3CC[C@]12C					inactive		inactive								Active	Active	Active	Active
